Measured values from ChEMBL document CHEMBL4390650, “Design, synthesis and biological evaluation of 2-(phenoxymethyl)-5-phenyl-1,3,4-oxadiazole derivatives as anti-breast cancer agents” (Eur J Med Chem, 2019).
Active and inactive are the calls of the source. No cut-off for these calls is given here.

Tests used:
MCF-10A = test: Cytotoxicity against human MCF10A cells assessed as reduction in cell viability incubated for 48 hrs by MTT assay; assay type: cell-based
Procedure, shortened: (§1)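 Cells came from NCCS Pune and were grown in DMEM with 10% FBS at 37°C, 5% CO2, then trypsinized at 70-80% confluence. About 5,000 cells/well were seeded and allowed 24 h to recover. Compounds in DMSO, up to 100 μM, were added for 48 h against DMSO-only controls. The medium was then changed and MTT (5 mg/ml stock) added for 4 h. Formazan was dissolved in DMSO and read at 560 nm. Values are mean ± SD of three independent experiments in triplicate.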

MDA-MB-453 [1] = test: Cytotoxicity against human MDA-MB-453 cells assessed as reduction in cell viability incubated for 48 hrs by MTT assay; assay type: functional, cell-based; conditions: for IC50: MDA-MB-453, 48 h; procedure, shortened: as §1
MCF7 = test: Cytotoxicity against human MCF7 cells assessed as reduction in cell viability incubated for 48 hrs by MTT assay; assay type: functional, cell-based; conditions: for IC50: MCF7, 48 h; procedure, shortened: as §1
[2] = molecular target: DNA (cytosine-5)-methyltransferase 3B (Homo sapiens) (UniProt Q9UBC3); test: Inhibition of DNMT3B (unknown origin) at 100 uM using cytosine-rich DNA substrate by ELISA relative to untreated control
Procedure, shortened: (§2)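 DNMT activity was measured with a commercial DNA methyltransferase activity/inhibition screening kit, following the manufacturer's instructions.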

MDA-MB-453 [3] = test: Induction of morphological changes in human MDA-MB-453 cell assessed as induction of chromatin condensation at 10 uM incubated for 48 hrs by acridine orange and ethidium bromide staining based inverted fluorescent microscopy; assay type: functional
Procedure, shortened: (§3)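 MDA-MB-453 cells were seeded at 5×10⁵/well and incubated overnight at 37°C, 5% CO2, then treated for 48 h. They were stained 5 min with a 1:1 acridine orange/ethidium bromide mix (each dye 100 μg/ml) and imaged immediately under an inverted fluorescence microscope. Scoring: live cells green, late apoptotic orange, necrotic red.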

[4] = molecular target: DNA (cytosine-5)-methyltransferase 1 (Homo sapiens) (UniProt P26358); test: Inhibition of DNMT1 (unknown origin) at 100 uM using cytosine-rich DNA substrate by ELISA relative to untreated control; procedure, shortened: as §2
DNA (cytosine-5)-methyltransferase 1 (Homo sapiens), sequence (P26358 whole entry): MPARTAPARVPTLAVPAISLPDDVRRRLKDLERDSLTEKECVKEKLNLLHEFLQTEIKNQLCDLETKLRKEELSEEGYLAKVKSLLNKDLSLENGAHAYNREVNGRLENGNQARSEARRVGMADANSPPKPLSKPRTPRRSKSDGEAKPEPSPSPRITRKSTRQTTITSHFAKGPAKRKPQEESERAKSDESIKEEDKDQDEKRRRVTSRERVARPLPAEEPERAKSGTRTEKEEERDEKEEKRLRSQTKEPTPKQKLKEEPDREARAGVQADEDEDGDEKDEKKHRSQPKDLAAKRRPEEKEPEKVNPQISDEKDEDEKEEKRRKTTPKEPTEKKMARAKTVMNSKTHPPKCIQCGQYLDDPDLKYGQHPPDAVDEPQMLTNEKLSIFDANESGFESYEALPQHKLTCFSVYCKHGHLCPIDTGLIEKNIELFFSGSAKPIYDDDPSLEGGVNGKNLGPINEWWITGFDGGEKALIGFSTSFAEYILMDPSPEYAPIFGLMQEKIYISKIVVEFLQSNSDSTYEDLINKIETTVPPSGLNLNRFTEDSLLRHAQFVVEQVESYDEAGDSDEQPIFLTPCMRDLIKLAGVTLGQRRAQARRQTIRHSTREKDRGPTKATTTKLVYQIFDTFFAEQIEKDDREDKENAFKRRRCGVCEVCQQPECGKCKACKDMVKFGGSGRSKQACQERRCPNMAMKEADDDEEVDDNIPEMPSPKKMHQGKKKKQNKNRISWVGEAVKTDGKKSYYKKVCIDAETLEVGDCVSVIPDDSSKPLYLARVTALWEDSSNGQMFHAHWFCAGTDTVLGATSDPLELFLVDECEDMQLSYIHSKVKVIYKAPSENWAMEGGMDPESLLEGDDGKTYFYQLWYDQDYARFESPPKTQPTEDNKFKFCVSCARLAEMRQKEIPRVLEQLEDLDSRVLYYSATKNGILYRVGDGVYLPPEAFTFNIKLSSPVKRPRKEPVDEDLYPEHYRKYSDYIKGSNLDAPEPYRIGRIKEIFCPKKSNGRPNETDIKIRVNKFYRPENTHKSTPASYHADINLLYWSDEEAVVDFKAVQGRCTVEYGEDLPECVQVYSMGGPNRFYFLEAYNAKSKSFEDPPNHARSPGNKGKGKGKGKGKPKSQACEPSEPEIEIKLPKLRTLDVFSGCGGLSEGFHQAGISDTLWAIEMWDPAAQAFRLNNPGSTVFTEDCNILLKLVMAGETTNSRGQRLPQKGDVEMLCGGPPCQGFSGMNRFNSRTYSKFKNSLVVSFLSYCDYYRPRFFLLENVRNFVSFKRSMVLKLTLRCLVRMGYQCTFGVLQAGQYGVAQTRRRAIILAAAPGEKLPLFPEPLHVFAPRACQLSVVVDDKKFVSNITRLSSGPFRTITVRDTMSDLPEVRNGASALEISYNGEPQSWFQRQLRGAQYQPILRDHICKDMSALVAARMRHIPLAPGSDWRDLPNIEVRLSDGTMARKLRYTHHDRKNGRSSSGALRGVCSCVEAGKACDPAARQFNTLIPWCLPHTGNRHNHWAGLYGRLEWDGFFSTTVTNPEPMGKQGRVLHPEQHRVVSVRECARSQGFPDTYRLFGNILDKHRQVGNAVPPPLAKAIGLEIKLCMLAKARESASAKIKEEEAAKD

MDA-MB-453 [5] = test: Induction of apoptosis in human MDA-MB-453 cells assessed as increase in SMAD7 protein expression at 10 uM incubated for 48 hrs by Western blot analysis; assay type: functional, cell-based
Procedure, shortened: (§4)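 Western blot of treated MDA-MB-453 cells, with GAPDH as loading control.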

MDA-MB-453 [6] = test: Induction of morphological changes in human MDA-MB-453 cell assessed as induction of protrusion elongation at 10 uM incubated for 48 hrs by acridine orange and ethidium bromide staining based inverted fluorescent microscopy; assay type: functional; procedure, shortened: as §3
MDA-MB-453 [7] = test: Induction of apoptosis in human MDA-MB-453 cells assessed as increase in p53 protein expression incubated for 48 hrs by Western blot analysis; assay type: functional, cell-based; procedure, shortened: as §4
MDA-MB-453 [8] = test: Induction of morphological changes in human MDA-MB-453 cell assessed as induction of cell membrane blebbing at 10 uM incubated for 48 hrs by acridine orange and ethidium bromide staining based inverted fluorescent microscopy; assay type: functional; procedure, shortened: as §3
MDA-MB-453 [9] = test: Induction of apoptosis in human MDA-MB-453 cells at 10 uM incubated for 48 hrs by acridine orange and ethidium bromide staining based inverted fluorescent microscopy; assay type: functional, cell-based; procedure, shortened: as §3
MDA-MB-453 [10] = test: Induction of necrosis in human MDA-MB-453 cells at 10 uM incubated for 48 hrs by acridine orange and ethidium bromide staining based inverted fluorescent microscopy; assay type: functional, cell-based; procedure, shortened: as §3

| SMILES | IC50 (MCF-10A) | IC50 (MDA-MB-453 [1]) | IC50 (MCF7) | other results |
| --- | --- | --- | --- | --- |
| COc1cc(C#N)ccc1OCc1nnc(-c2ccc(Cl)cc2)o1 | 89.5 µM | 33.9 µM | 21.5 µM | – |
| Clc1ccc(-c2nnc(COc3ccc(-c4nnco4)cc3)o2)cc1 | > 100 µM | > 50 µM | 45.2 µM | – |
| COc1ccc(-c2nnc(COc3ccc(-c4nnco4)cc3)o2)cc1 | > 100 µM | 36.2 µM | 31.2 µM | – |
| Cc1ccc(-c2nnc(COc3ccc(C#N)c(F)c3)o2)cc1 | > 100 µM | > 50 µM | > 50 µM | – |
| Cc1ccc(-c2nnc(COc3ccc(-c4nnco4)cc3)o2)cc1 | > 100 µM | > 50 µM | > 50 µM | – |
| COc1cc(C#N)ccc1OCc1nnc(-c2ccc(F)cc2)o1 | > 100 µM | 10.5 µM | 10.2 µM | inhibition [2]: 33%; Activity (MDA-MB-453 [3]): Active; inhibition [4]: 10%; Activity (MDA-MB-453 [5]): Active; Activity (MDA-MB-453 [6]): Active; Activity (MDA-MB-453 [7]): Dose-dependent effect; Activity (MDA-MB-453 [1]): Dose-dependent effect; Activity (MDA-MB-453 [8]): Active; Activity (MCF7): Dose-dependent effect; Activity (MDA-MB-453 [9]): Active; Activity (MDA-MB-453 [10]): Active |
| Cc1ccc(NC(=O)c2ccc(CN3CCN(C)CC3)cc2)cc1Nc1nccc(-c2cccnc2)n1 [IMATINIB] | > 100 µM | 12.8 µM | – | – |
| N#Cc1ccc(OCc2nnc(-c3ccc(F)cc3)o2)cc1F | 84.2 µM | 25.1 µM | 20.4 µM | – |
| COc1ccc(-c2nnc(COc3ccc(C#N)cc3OC)o2)cc1 | > 100 µM | 13 µM | 11.1 µM | – |
| Fc1ccc(-c2nnc(COc3ccc(-c4nnco4)cc3)o2)cc1 | > 100 µM | 38.2 µM | 35.6 µM | – |
| COc1cc(C#N)ccc1OCc1nnc(-c2ccccc2)o1 | > 100 µM | 40.1 µM | 32.2 µM | – |
| COc1ccc(-c2nnc(COc3ccc(C#N)c(F)c3)o2)cc1 | > 100 µM | 45.5 µM | 42.1 µM | – |
| c1ccc(-c2nnc(COc3ccc(-c4nnco4)cc3)o2)cc1 | > 100 µM | > 50 µM | > 50 µM | – |
| N#Cc1ccc(OCc2nnc(-c3ccccc3)o2)cc1F | > 100 µM | > 50 µM | > 50 µM | – |
| N#Cc1ccc(OCc2nnc(-c3ccc(Cl)cc3)o2)cc1F | > 100 µM | > 50 µM | 48.3 µM | – |
| COc1cc(C#N)ccc1OCc1nnc(-c2ccc(C)cc2)o1 | > 100 µM | 38.4 µM | 27.1 µM | – |
